According to PMC3107129 (Nature chemical biology, 2010):

Legend:
recombinant WT-TTR = recombinant WT-TTR (Homo sapiens, UniProt P02766); assay: conjugation of recombinant WT-TTR by RP-HPLC; format: binding; conditions: for conjugation half-life (t50) with WT-TTR: recombinant WT-TTR, C18-RP-HPLC
[1] = molecular target: TTR in human blood plasma (Homo sapiens, UniProt P02766); assay: covalent modification of TTR in human blood plasma ex vivo; format: binding; conditions: compound 10.8 μM, 37 °C, maximum 50% (2/4 subunits)
How it was run: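 Test compound at 10.8 μM final, from DMSO stock, incubated with human plasma (TTR 3.6–5.4 μM) for 24 h at 37 °C with rocking. Plasma pre-cleared on plain sepharose for 1 h at 4 °C. TTR immunocaptured on anti-TTR sepharose for 20 min at 4 °C, then washed with Tris-saline ± 0.05% saponin. Eluted with 100 mM triethylamine, pH 11.5. C18 RP-HPLC, 45-min 0.1% TFA water→acetonitrile gradient; at most 2/4 subunits modifiable.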

K15A-TTR [2] = molecular target: T1, K15A-TTR (Homo sapiens, UniProt P02766, K35A); assay: non-covalent binding to K15A-TTR; conditions: out of a maximum of 2 eq.; immunocapture, high-pH dissociation, HPLC
K15A-TTR [3] = molecular target: T1, K15A-TTR; assay: reaction with K15A-TTR homotetramer by RP-HPLC; format: binding; conditions: compound 7.2 μM, 18 h, 25 °C
K15A-TTR [4] = molecular target: T1, K15A-TTR; assay: K15A-TTR fibril formation at pH 4.4 with non-covalent stabilizers; format: biochemical; conditions: compound 7.2 μM, 72 h
[5] = tested on: IMR-32 human neuroblastoma cells; conditions: cited from earlier work

O=C(Sc1ccccc1)c1cccc(/C=C/c2cc(Br)c(O)c(Br)c2)c1 [Compound 1]
conjugation half-life (t50) with WT-TTR (recombinant WT-TTR): 143 min | % Modification of TTR subunits in Human Blood Plasma [1]: 36% (±0.4%)

Cc1cc(/C=C/c2cccc(C(=O)Sc3ccccc3)c2)cc(C)c1O [Compound 2]
conjugation half-life (t50) with WT-TTR (recombinant WT-TTR): 5 to 15 min | % Modification of TTR subunits in Human Blood Plasma [1]: 48% (±1.3%)

Cc1cc(/C=C/c2cccc(C(=O)Oc3ccccc3[N+](=O)[O-])c2)cc(C)c1O [Compound 3]
conjugation half-life (t50) with WT-TTR (recombinant WT-TTR): 5 to 15 min | % Modification of TTR subunits in Human Blood Plasma [1]: 49% (±0.7%)

Cc1cc(/C=C/c2cccc(C(=O)Oc3ccc(F)cc3)c2)cc(C)c1O [Compound 4]
equivalents non-covalently bound to K15A-TTR homotetramer (K15A-TTR [2]): 1.4 eq. | reaction with K15A-TTR (K15A-TTR [3]): no reaction could be detected

Cc1cc(/C=C/c2ccc(C(=O)Oc3ccccc3[N+](=O)[O-])cc2)cc(C)c1O [Compound 6]
reaction with K15A-TTR (K15A-TTR [3]): more non-chemoselective conjugation

Cc1cc(/C=C/c2ccc(C(=O)Oc3ccc(F)cc3)cc2)cc(C)c1O [Compound 7]
conjugation yield with WT-TTR (recombinant WT-TTR; WT-TTR […], compound 7.2 μM, 18 h, 25 °C): lower modification yield

Cc1cc(/C=C/c2cccc(C(=O)O)c2)cc(C)c1O [Compound 8]
stabilization of K15A-TTR against fibril formation (K15A-TTR [4]): additional stabilization of K15A-TTR was observed

Cc1cc(/C=C/c2ccccc2)cc(C)c1O [Compound 9]
stabilization of K15A-TTR against fibril formation (K15A-TTR [4]): additional stabilization of K15A-TTR was observed

Oc1ccc(/C=C/c2cc(O)cc(O)c2)cc1 [resveratrol]
prevention of amyloid-formation-associated cytotoxicity [5]: known to prevent amyloid-formation-associated cytotoxicity
